{"source": "PubChem BioAssay AID624467", "about": "(The Scripps Research Institute Molecular Screening Center, 2012)", "note": "The campaign covered roughly 360,000 compounds. About 3,600 (1%) were called active.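 Rule for the calls: active = activation above the mean activation of all test compounds in the run plus 3 SD (cut at about 38% in these data); inactive = the rest.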 Only a selection was taken, and actives are over-represented in it overall.", "data": [{"target": "Trace amine-associated receptor 1 (Homo sapiens) (UniProt Q96RJ0)", "sequence (Q96RJ0 whole entry, looked up)": "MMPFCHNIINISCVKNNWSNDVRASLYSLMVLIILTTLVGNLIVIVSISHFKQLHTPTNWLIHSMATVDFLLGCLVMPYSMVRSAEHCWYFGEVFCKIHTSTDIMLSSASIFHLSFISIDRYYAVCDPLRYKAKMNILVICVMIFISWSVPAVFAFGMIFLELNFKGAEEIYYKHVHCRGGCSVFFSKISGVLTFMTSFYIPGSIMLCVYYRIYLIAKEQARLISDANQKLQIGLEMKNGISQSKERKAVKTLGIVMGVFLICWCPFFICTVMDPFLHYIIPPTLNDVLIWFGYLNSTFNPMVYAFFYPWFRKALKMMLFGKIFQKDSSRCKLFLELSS", "test": "activators of TAAR1 calcium mobilization – Fluo-8 calcium fluorescence, CHO RD-HGA16 cells, primary screen (AID 624467)", "conditions": "CHO RD-HGA16 TAAR1, Fluo-8 calcium fluorescence; at 3 µM; hits give high values; vehicle wells 0%, saturating PEA agonist 100%", "summary_of_the_method": "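Assay system: CHO-derived RD-HGA16 cells with stable Gα16 and human TAAR1; timing: 17-24 h seeding, 75 min 37 °C dye, 30 min RT; read-out: % activation from peak over basal fluorescence ratio, DMSO-to-PEA scaled; measured by: kinetic Fluo-8 calcium fluorescence; benchmarks: low control DMSO, high control PEA (EC100); doses: 3 µM single concentration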", "values": [{"smiles": "CCc1nc2ccc(C(=O)N3CCN(c4cccc(Cl)c4)CC3)cc2nc1CC", "activation": "1.12% (inactive)"}, {"smiles": "COc1ccc(C(N)c2csc(NC(=O)Nc3cccc(C(F)(F)F)c3)n2)cc1", "note": "(stereo not given)", "activation": "50.9% (active)"}, {"smiles": "O=C1CC(C(F)(F)C(F)(F)C(F)(F)C(F)(F)F)=Nc2ccccc2N1", "activation": "-0.77% (inactive)"}, {"smiles": "COc1ccccc1Cc1c(-c2ccc(Cl)cc2)nc2ccc(Cl)cn12", "activation": "-1.69% (inactive)"}, {"smiles": "CCCCCc1c(Cc2ccccc2)ncn1CCc1ccccc1OC", "activation": "62.8% (active)"}, {"smiles": "NC(=O)C1=C[C@@H](c2csc3ccccc23)C[C@@H](OCc2ccc(CO)cc2)O1", "activation": "22.2% (inactive)"}, {"smiles": "CCC1=Nc2cc(C(=O)NCCCN3CCOCC3)ccc2Sc2ccc(Br)cc21", "activation": "9.87% (inactive)"}, {"smiles": "COc1ccc(NC(=O)c2sc(N3CCOCC3)nc2-c2ccccc2)c(OC)c1", "activation": "-1.31% (inactive)"}, {"smiles": "COc1ccc(CC(N)c2csc(NC(=O)NC(c3ccccc3)c3ccccc3)n2)cc1", "note": "(stereo not given)", "activation": "21.8% (inactive)"}, {"smiles": "Cc1[nH]c2ccccc2c1CC(=O)Nc1ccc(Nc2cccnc2)c(-c2cccc(Cl)c2)c1", "activation": "1.11% (inactive)"}, {"smiles": "CCCCCCn1c(CN2CCCC(C)C2)nc2c1c(=O)n(C)c(=O)n2C", "note": "(stereo not given)", "activation": "0.08% (inactive)"}, {"smiles": "COCCCN(C(=O)CSCc1ccc(C)cc1)c1c(N)n(Cc2ccccc2)c(=O)[nH]c1=O", "activation": "0.76% (inactive)"}, {"smiles": "NC(Cc1ccc(F)cc1)c1csc(Nc2nncc3ccccc23)n1", "note": "(stereo not given)", "activation": "35.4% (inactive)"}, {"smiles": "O=S1(=O)c2c(cccc2N2CCCCC2)O[C@H](COCc2ccccc2)CN1C1CC1", "activation": "-0.15% (inactive)"}, {"smiles": "Cc1cccc(N(CC(=O)N2CCOCC2)S(C)(=O)=O)c1", "activation": "0.3% (inactive)"}, {"smiles": "CC1(C)OC(=O)C2=C(CC(CCc3ccccc3)OC2c2ccc(Cl)cc2)O1", "note": "(stereo not given)", "activation": "-0.49% (inactive)"}, {"smiles": "Clc1ccccc1Nc1nc(NCc2cccs2)nc2ccsc12", "activation": "7.75% (inactive)"}, {"smiles": "CC(C)Nc1nnc(SCC(=O)c2c[nH]c3ccccc23)s1", "activation": "1.89% (inactive)"}, {"smiles": "Fc1ccc(NC(=S)N2CCc3[nH]c4ccccc4c3C2)cc1", "activation": "51.5% (active)"}, {"smiles": "CCOc1ccc(Cn2c(SCCCCC#N)nc3c2c(=O)n(C)c(=O)n3C)cc1OCC", "activation": "17.1% (inactive)"}, {"smiles": "Cc1ccc(NC(=O)Cn2c(C)csc2=O)cc1", "activation": "0.43% (inactive)"}, {"smiles": "O=[N+]([O-])c1ccc2[nH]c3c(c2c1)CCCC3O", "note": "(stereo not given)", "activation": "2.87% (inactive)"}, {"smiles": "C[C@H](O)[C@@H]1CN2CCc3ccc(-c4ccc5c(c4)OCO5)cc3[C@@H]2C[C@@H]1N(C)C(=O)C1CCCCC1", "activation": "-1.03% (inactive)"}, {"smiles": "CCOc1ccc(Cn2nnc(C(=O)NCc3ccccc3)c2N)cc1", "activation": "83.3% (active)"}, {"smiles": "Cn1cnnc1SCc1nnc(-c2ccccc2Br)o1", "activation": "11.2% (inactive)"}, {"smiles": "O=C(COc1ccc(Br)cc1F)NC1CCN(Cc2ccccc2)CC1", "activation": "7.63% (inactive)"}, {"smiles": "CC(C)(C)n1nc(C2CC2)c(Br)c1NC(=O)c1ccccc1F", "activation": "-2.19% (inactive)"}, {"smiles": "COc1ccc(NC(=S)Nc2ccc(S(N)(=O)=O)cc2)c(C)c1", "activation": "5.94% (inactive)"}, {"smiles": "Cc1ccc(NS(=O)(=O)c2ccc3c(c2)oc(=O)n3C)c(C)c1", "activation": "3.17% (inactive)"}, {"smiles": "COc1ccc(NC(=O)N(C)C[C@@H]2OCCCC[C@@H](C)Oc3ccc(NC(=O)NC4CCCCC4)cc3C(=O)N([C@H](C)CO)C[C@@H]2C)cc1", "activation": "0.43% (inactive)"}, {"smiles": "O=Cc1c(NCCc2cccc(F)c2)c2ccccc2[nH]c1=O", "activation": "72.1% (active)"}, {"smiles": "COc1cccc(-c2cc(CNC(=O)[C@@H](Cc3ccccc3)NC(=O)[C@H]3O[C@@H](n4cnc(C(N)=O)n4)[C@H](O)[C@@H]3O)no2)c1", "activation": "2.47% (inactive)"}, {"smiles": "CCOc1ccc(Nc2nc(Cc3nnc(SCC(=O)NC4CCCC4)n3C)cs2)cc1", "activation": "11.9% (inactive)"}, {"smiles": "Cc1ccccc1CN1C(=O)c2ccccc2Sc2ccc(C(=O)NCCCN3CCOCC3)cc21", "activation": "40.1% (active)"}, {"smiles": "C[C@@H]1ON(C)[C@H]2C[C@H]3c4cc(N5CCOCC5)ccc4CCN3C[C@@H]12", "activation": "2% (inactive)"}, {"smiles": "COCc1[nH]nc2c1C(c1ccccc1)N(c1ccccc1)C2=O", "note": "(stereo not given)", "activation": "0.37% (inactive)"}, {"smiles": "CCn1cc(CN2CCCC(CNS(=O)(=O)Cc3ccccc3)C2)cn1", "note": "(stereo not given)", "activation": "0.93% (inactive)"}, {"smiles": "Nc1c(C(=O)c2cccs2)sc2nsc(SCCN3CCCCC3)c12", "activation": "95.1% (active)"}, {"smiles": "Cc1ccccc1NC(=S)NC(=O)Cc1ccc(Cl)cc1", "activation": "82.3% (active)"}, {"smiles": "CSc1nc(N)c(C#N)c(-c2ccccc2Cl)c1C#N", "activation": "56.9% (active)"}, {"smiles": "O=C(O)C1CCN(S(=O)(=O)N2CCOCC2)CC1", "activation": "7.75% (inactive)"}, {"smiles": "Cc1ccc(C)c(CN2CCC(CNC(=O)C3CCCN(c4ncnc5c4nc4n5CCCCC4)C3)CC2)c1", "note": "(stereo not given)", "activation": "-0.04% (inactive)"}, {"smiles": "Cc1ccc(S(=O)(=O)n2nc(OC(=O)C(C)(C)C)cc2N)cc1", "activation": "2.73% (inactive)"}, {"smiles": "COC(=O)c1[nH]c2cccc(C)c2c1NC(=O)CN1CCCc2ccccc21", "activation": "38.2% (active)"}, {"smiles": "CC(C)(C)n1ncc2c(=O)n(Cc3ccc(Cl)cc3)cnc21", "activation": "11.1% (inactive)"}, {"smiles": "CC(C)[C@@H](C)/C=C/[C@@H](C)[C@H]1CC[C@@H]2[C@]1(C)CCC1[C@]23C=C[C@]2(C[C@@H](O)CC[C@]12C)N(c1ccc([N+](=O)[O-])cn1)O3", "note": "(stereo not given in full)", "activation": "-0.81% (inactive)"}, {"smiles": "Cc1ccc(C2NC(C(=O)O)CS2)cc1", "note": "(stereo not given)", "activation": "6.54% (inactive)"}, {"smiles": "O=C(Nc1nnc(COc2ccccc2)s1)Nc1ccccc1F", "activation": "-0.19% (inactive)"}, {"smiles": "COc1ccc(C2(C)NC(=O)N(CC(=O)c3ccc4c(c3)OCO4)C2=O)cc1", "note": "(stereo not given)", "activation": "25.5% (inactive)"}, {"smiles": "COc1ccc(C(=O)NC(=O)CSc2nnc(-c3ccco3)n2-c2ccccc2)cc1", "activation": "1.34% (inactive)"}, {"smiles": "Cc1ccc(CNC(=O)Nc2nnc([C@H]3C[C@H](O)[C@@H](CO)O3)s2)cc1", "activation": "0.94% (inactive)"}, {"smiles": "CN(C(=O)c1cccc(NC(=O)C2CCN(C(=O)OC(C)(C)C)CC2)c1)C1CCC1", "activation": "12.7% (inactive)"}, {"smiles": "O=C(NCC1CCN(Cc2ccccc2Cl)CC1)Nc1cccc(Cl)c1", "activation": "2.1% (inactive)"}, {"smiles": "Cc1cc(=O)oc2c(C)c(OCC(=O)NCCN3CCOCC3)ccc12", "activation": "43.2% (active)"}, {"smiles": "NC(c1ccccc1)c1csc(NC(=O)Nc2cccc(C(F)(F)F)c2)n1", "note": "(stereo not given)", "activation": "57% (active)"}, {"smiles": "CC1(C)c2[nH]c3ccccc3c2C[C@H]2C(=O)N(N)CC(=O)N21", "activation": "4.18% (inactive)"}, {"smiles": "COc1ccccc1CCn1cnc(-c2ccccc2)c1C(C)C", "activation": "8.43% (inactive)"}, {"smiles": "CN(C)CCCN(C(=O)c1ccc(S(=O)(=O)N2CCCc3ccccc32)cc1)c1nc2ccc(F)cc2s1", "activation": "58.5% (active)"}, {"smiles": "CC(=O)c1ccc(N2CCN(C(=O)c3ccc(Cl)c(S(=O)(=O)NC4CC4)c3)CC2)c(F)c1", "activation": "5.24% (inactive)"}, {"smiles": "CCOC(=O)C1CSCCS(=O)(=O)N1Cc1ccc(Cl)cc1", "note": "(stereo not given)", "activation": "1.13% (inactive)"}, {"smiles": "COc1cccc(CNC(=O)[C@H]2CCCN2C(=O)[C@H]2CCCN2C(=O)C2CCCCC2)c1", "activation": "2.02% (inactive)"}, {"smiles": "CCCSc1nc2c(c(=O)n(C)c(=O)n2C)n1Cc1ccc(C)cc1", "activation": "52.6% (active)"}, {"smiles": "COc1ccc(Cn2c(-c3ccc(Cl)cc3)c[n+]3ccccc23)cc1", "activation": "12.9% (inactive)"}, {"smiles": "COCCCNC(=S)NC(=O)c1ccc([N+](=O)[O-])cc1", "activation": "0.22% (inactive)"}, {"smiles": "CNC(=O)CSc1nnc(CCc2ccccc2)n1-c1ccccc1", "activation": "5.04% (inactive)"}, {"smiles": "COc1ccccc1Cc1c(-c2ccc(F)cc2)nc2ccc(C)cn12", "activation": "0.01% (inactive)"}, {"smiles": "CN(C)c1ccc(/C=C2\\NC(=S)N(Cc3ccccc3)C2=O)cc1", "activation": "81.4% (active)"}, {"smiles": "Cc1ccc2c(c1)NCC(C(=O)NC1CCC(C)CC1)O2", "note": "(stereo not given)", "activation": "-0.02% (inactive)"}, {"smiles": "Cc1cccc(CN2CCC(CNC(=O)Nc3ccc(F)c(Cl)c3)CC2)c1", "activation": "39.9% (active)"}, {"smiles": "CCC(C)C(N=C1NS(=O)(=O)c2ccccc21)C(=O)N1CCC(C)CC1", "note": "(stereo not given)", "activation": "5.5% (inactive)"}, {"smiles": "COc1ccc(CC(=O)Nc2sc(Cc3ccccc3)c(C)c2C(N)=O)cc1", "activation": "3.38% (inactive)"}, {"smiles": "O=P(O)(CP(=O)(c1ccccc1)c1ccccc1)c1ccccc1", "activation": "12.7% (inactive)"}, {"smiles": "O=C(COC(=O)Cc1ccccc1F)NCCc1ccccc1", "activation": "47.4% (active)"}, {"smiles": "CCCNC(=O)C1(C)CCN(Cc2ccc(Cl)c(Cl)c2)C1", "note": "(stereo not given)", "activation": "1.99% (inactive)"}, {"smiles": "[2H]C(CCOS(N)(=O)=O)c1ccccc1", "note": "(stereo not given)", "activation": "-0.46% (inactive)"}, {"smiles": "O=C(CC1NCCc2ccccc21)Nc1cccc(Cl)c1", "note": "(stereo not given)", "activation": "9.23% (inactive)"}, {"smiles": "O=C(NNC(=O)c1cc(-c2ccccc2Cl)nc2ccccc12)c1csc(N2CCOCC2)n1", "activation": "2.63% (inactive)"}, {"smiles": "Cc1ccc(NC(=O)N2c3ccccc3SC2c2ccco2)c(C)c1", "note": "(stereo not given)", "activation": "1.34% (inactive)"}, {"smiles": "COC(=O)c1cc2c(c3c4ccccc4n(S(=O)(=O)c4cccc(C)c4)c13)C(=O)N(Cc1ccccc1)C2", "activation": "3.11% (inactive)"}, {"smiles": "COc1ccc(C2/C=C\\CN(CC(C)C)CC(=O)N2Cc2ccc(F)cc2)cc1", "note": "(stereo not given)", "activation": "-1.75% (inactive)"}, {"smiles": "C=CC[C@]12C[C@@]3(O[C@H](c4ccc(C(F)(F)F)cc4)N=C3C[C@H](c3ccc(OC)cc3)[C@H]1C)N(C1CCN(Cc3ccccc3)CC1)C2=O", "activation": "0.44% (inactive)"}, {"smiles": "CN(C)CCCN(C(=O)c1ccc(S(=O)(=O)N2CCCCCC2)cc1)c1nc2ccc(Br)cc2s1", "activation": "58.3% (active)"}, {"smiles": "COC(=O)[C@]12C[C@H](CC(=O)NCCCCc3ccccc3)C(=O)N(Cc3ccc4c(c3)OCO4)C1=C[C@H](C(C)(C)C)O[C@@H]2C", "activation": "5.91% (inactive)"}, {"smiles": "O=C(Cn1cncn1)N/N=C/c1c2ccccc2cc2ccccc12", "activation": "6.44% (inactive)"}, {"smiles": "CCN(CC)Cc1nc2sc(C)c(C)c2c(=O)[nH]1", "activation": "7.06% (inactive)"}]}]}
